Experimental data as given in paper PMC4806784 (Investigational new drugs, 2015).
Read-outs that look alike come from different tables or passages of the source.

Type: in vivo, human
Details: for AUC(0-t) / Cmax / Tmax / half-life / concentration at 12 h: plasma; for concentration at 12 h: C12h
Method in brief: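 Test compound was given as oral capsules with […] water after a 2-h fast, BID Q12hr, 3–6 patients per dose level. Docetaxel 60 mg/m2 was a 1-h IV infusion 2 h beforehand. […] was sampled on Cycle 1 Day 1 (predose, 0.5–24 h after dose 1) and Day 2 (predose, 0.5–44 h after dose 4). Analysis was non-compartmental, with AUC by linear-up/log-down trapezoidal method and Cmax/Tmax by inspection.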

## O=C(O)[C@]1(Cc2cccc(Nc3nccs3)n2)CC[C@@H](Oc2cccc(Cl)c2F)CC1 [MK-5108]
Panel 2 (CT with docetaxel), any tested dose level
  mean target trough concentration of 2 μM: not achieved
Following the first dose
  dose proportionality of AUC0-12h and Cmax: less than dose proportionally
Following the fourth dose, 100 to 1800 mg (Q12hr)
  dose proportionality of AUC0-12h and Cmax: roughly dose proportionally
human, in vivo
  dose proportionality of serum concentration at 12 hours post dose (trough): roughly dose proportionally
  shape of mean plasma concentration decline: biphasic decline
human, iv, 60 mg/m2, AUC0-12h, 100 mg/day, Panel 2 (CT, docetaxel 60 mg/m^2 IV), Dose 1
  AUC(0-t): 7.9 ± 2 µM·h
human, iv, 60 mg/m2, AUC0-12h, 100 mg/day, Panel 2 (CT, docetaxel 60 mg/m^2 IV), Dose 4
  AUC(0-t): 10.8 ± 3.3 µM·h
human, iv, 60 mg/m2, AUC0-12h, 150 mg/day, Panel 2 (CT, docetaxel 60 mg/m^2 IV), Dose 1
  AUC(0-t): 15 ± 9.2 µM·h
human, iv, 60 mg/m2, AUC0-12h, 150 mg/day, Panel 2 (CT, docetaxel 60 mg/m^2 IV), Dose 4
  AUC(0-t): 16.4 ± 8.9 µM·h
human, iv, 60 mg/m2, AUC0-12h, 225 mg/day, Panel 2 (CT, docetaxel 60 mg/m^2 IV), Dose 1
  AUC(0-t): 18.5 ± 6.2 µM·h
human, iv, 60 mg/m2, AUC0-12h, 225 mg/day, Panel 2 (CT, docetaxel 60 mg/m^2 IV), Dose 4
  AUC(0-t): 23.4 ± 8.8 µM·h
human, iv, 60 mg/m2, Cmax, 100 mg/day, Panel 2 (CT, docetaxel 60 mg/m^2 IV), Dose 1
  Cmax: 2.3 ± 1.2 µM
human, iv, 60 mg/m2, Cmax, 100 mg/day, Panel 2 (CT, docetaxel 60 mg/m^2 IV), Dose 4
  Cmax: 2.2 ± 1 µM
human, iv, 60 mg/m2, Cmax, 150 mg/day, Panel 2 (CT, docetaxel 60 mg/m^2 IV), Dose 1
  Cmax: 3.5 ± 2 µM
human, iv, 60 mg/m2, Cmax, 150 mg/day, Panel 2 (CT, docetaxel 60 mg/m^2 IV), Dose 4
  Cmax: 3.2 ± 1.7 µM
human, iv, 60 mg/m2, Cmax, 225 mg/day, Panel 2 (CT, docetaxel 60 mg/m^2 IV), Dose 1
  Cmax: 5 ± 0.8 µM
human, iv, 60 mg/m2, Cmax, 225 mg/day, Panel 2 (CT, docetaxel 60 mg/m^2 IV), Dose 4
  Cmax: 5.3 ± 1.7 µM
human, iv, 60 mg/m2, Tmax, 100 mg/day, Panel 2 (CT, docetaxel 60 mg/m^2 IV), Dose 1, median (range)
  Tmax: 2 h
human, iv, 60 mg/m2, Tmax, 100 mg/day, Panel 2 (CT, docetaxel 60 mg/m^2 IV), Dose 4, median (range)
  Tmax: 4 h
human, iv, 60 mg/m2, Tmax, 150 mg/day, Panel 2 (CT, docetaxel 60 mg/m^2 IV), Dose 1, median (range)
  Tmax: 3.5 h
human, iv, 60 mg/m2, Tmax, 150 mg/day, Panel 2 (CT, docetaxel 60 mg/m^2 IV), Dose 4, median (range)
  Tmax: 5 h
human, iv, 60 mg/m2, Tmax, 225 mg/day, Panel 2 (CT, docetaxel 60 mg/m^2 IV), Dose 1, median (range)
  Tmax: 2 h
human, iv, 60 mg/m2, Tmax, 225 mg/day, Panel 2 (CT, docetaxel 60 mg/m^2 IV), Dose 4, median (range)
  Tmax: 3 h
human, iv, 60 mg/m2, t1/2, 100 mg/day, Panel 2 (CT, docetaxel 60 mg/m^2 IV), Dose 4
  half-life: 13.5 ± 10.6 h
human, iv, 60 mg/m2, t1/2, 150 mg/day, Panel 2 (CT, docetaxel 60 mg/m^2 IV), Dose 4
  half-life: 10.1 ± 5 h
human, iv, 60 mg/m2, t1/2, 225 mg/day, Panel 2 (CT, docetaxel 60 mg/m^2 IV), Dose 4
  half-life: 9.2 ± 5.1 h
human, iv, 100 mg/day, Panel 2 (CT, docetaxel 60 mg/m^2 IV), Dose 1
  concentration at 12 h: 0.15 ± 0.12 µM
human, iv, 100 mg/day, Panel 2 (CT, docetaxel 60 mg/m^2 IV), Dose 4
  concentration at 12 h: 0.21 ± 0.1 µM
human, iv, 150 mg/day, Panel 2 (CT, docetaxel 60 mg/m^2 IV), Dose 1
  concentration at 12 h: 0.33 ± 0.22 µM
human, iv, 150 mg/day, Panel 2 (CT, docetaxel 60 mg/m^2 IV), Dose 4
  concentration at 12 h: 0.51 ± 0.37 µM
human, iv, 225 mg/day, Panel 2 (CT, docetaxel 60 mg/m^2 IV), Dose 1
  concentration at 12 h: 0.46 ± 0.26 µM
human, iv, 225 mg/day, Panel 2 (CT, docetaxel 60 mg/m^2 IV), Dose 4
  concentration at 12 h: 0.66 ± 0.62 µM
human, oral, 200 mg/day, AUC0-12h, Panel 1 (MT), Dose 1
  AUC(0-t): 17.5 ± 5.6 µM·h
human, oral, 200 mg/day, AUC0-12h, Panel 1 (MT), Dose 4
  AUC(0-t): 31.2 ± 16.3 µM·h
human, oral, 200 mg/day, Panel 1 (MT), Dose 1
  concentration at 12 h: 0.35 ± 0.05 µM
human, oral, 200 mg/day, Panel 1 (MT), Dose 4
  concentration at 12 h: 1.92 ± 1.91 µM
human, oral, 200 mg/day, Cmax, Panel 1 (MT), Dose 1
  Cmax: 3.9 ± 0.7 µM
human, oral, 200 mg/day, Cmax, Panel 1 (MT), Dose 4
  Cmax: 4.8 ± 1 µM
human, oral, 200 mg/day, Tmax, Panel 1 (MT), Dose 1, median (range)
  Tmax: 4 h
human, oral, 200 mg/day, Tmax, Panel 1 (MT), Dose 4, median (range)
  Tmax: 4 h
human, oral, 200 mg/day, t1/2, 200 mg/day, Panel 1 (MT), Dose 4
  half-life: 9.3 ± 1.2 h
human, oral, 400 mg/day, AUC0-12h, Panel 1 (MT), Dose 1
  AUC(0-t): 27 ± 12.2 µM·h
human, oral, 400 mg/day, AUC0-12h, Panel 1 (MT), Dose 4
  AUC(0-t): 75.7 ± 46.2 µM·h
human, oral, 400 mg/day, Panel 1 (MT), Dose 1
  concentration at 12 h: 0.25 ± 0.13 µM
human, oral, 400 mg/day, Panel 1 (MT), Dose 4
  concentration at 12 h: 2.02 ± 1.52 µM
human, oral, 400 mg/day, Cmax, Panel 1 (MT), Dose 1
  Cmax: 6.7 ± 2.4 µM
human, oral, 400 mg/day, Cmax, Panel 1 (MT), Dose 4
  Cmax: 11 ± 5.3 µM
human, oral, 400 mg/day, Tmax, Panel 1 (MT), Dose 1, median (range)
  Tmax: 2 h
human, oral, 400 mg/day, Tmax, Panel 1 (MT), Dose 4, median (range)
  Tmax: 6 h
human, oral, 400 mg/day, t1/2, 400 mg/day, Panel 1 (MT), Dose 4
  half-life: 8.7 ± 6.7 h
human, oral, 800 mg/day, AUC0-12h, Panel 1 (MT), Dose 1
  AUC(0-t): 69 ± 41.9 µM·h
human, oral, 800 mg/day, AUC0-12h, Panel 1 (MT), Dose 4
  AUC(0-t): 95.5 ± 44.9 µM·h
human, oral, 800 mg/day, Panel 1 (MT), Dose 1
  concentration at 12 h: 1.68 ± 1.91 µM
human, oral, 800 mg/day, Panel 1 (MT), Dose 4
  concentration at 12 h: 4.53 ± 2.68 µM
human, oral, 800 mg/day, Cmax, Panel 1 (MT), Dose 1
  Cmax: 19.5 ± 5.5 µM
human, oral, 800 mg/day, Cmax, Panel 1 (MT), Dose 4
  Cmax: 20 ± 11 µM
human, oral, 800 mg/day, Tmax, Panel 1 (MT), Dose 1, median (range)
  Tmax: 1 h
human, oral, 800 mg/day, Tmax, Panel 1 (MT), Dose 4, median (range)
  Tmax: 1 h
human, oral, 800 mg/day, t1/2, 800 mg/day, Panel 1 (MT), Dose 4
  half-life: 11.1 ± 1.1 h
human, oral, 1200 mg/day, AUC0-12h, Panel 1 (MT), Dose 1
  AUC(0-t): 96.6 ± 45.6 µM·h
human, oral, 1200 mg/day, AUC0-12h, Panel 1 (MT), Dose 4
  AUC(0-t): 116 ± 61.4 µM·h
human, oral, 1200 mg/day, Panel 1 (MT), Dose 1
  concentration at 12 h: 2.12 ± 2.09 µM
human, oral, 1200 mg/day, Panel 1 (MT), Dose 4
  concentration at 12 h: 3.31 ± 0.53 µM
human, oral, 1200 mg/day, Cmax, Panel 1 (MT), Dose 1
  Cmax: 22.3 ± 12.7 µM
human, oral, 1200 mg/day, Cmax, Panel 1 (MT), Dose 4
  Cmax: 25 ± 9.4 µM
human, oral, 1200 mg/day, Tmax, Panel 1 (MT), Dose 1, median (range)
  Tmax: 2 h
human, oral, 1200 mg/day, Tmax, Panel 1 (MT), Dose 4, median (range)
  Tmax: 3 h
human, oral, 1200 mg/day, t1/2, 1200 mg/day, Panel 1 (MT), Dose 4
  half-life: 8.3 ± 3.3 h
human, oral, 1500 mg/day, AUC0-12h, Panel 1 (MT), Dose 1
  AUC(0-t): 83.2 ± 50.8 µM·h
human, oral, 1500 mg/day, AUC0-12h, Panel 1 (MT), Dose 4
  AUC(0-t): 131 ± 53.2 µM·h
human, oral, 1500 mg/day, Panel 1 (MT), Dose 1
  concentration at 12 h: 1.04 ± 0.4 µM
human, oral, 1500 mg/day, Panel 1 (MT), Dose 4
  concentration at 12 h: 2.8 ± 1.26 µM
human, oral, 1500 mg/day, Cmax, Panel 1 (MT), Dose 1
  Cmax: 20.8 ± 10.6 µM
human, oral, 1500 mg/day, Cmax, Panel 1 (MT), Dose 4
  Cmax: 28.9 ± 13.6 µM
human, oral, 1500 mg/day, Tmax, Panel 1 (MT), Dose 1, median (range)
  Tmax: 2 h
human, oral, 1500 mg/day, Tmax, Panel 1 (MT), Dose 4, median (range)
  Tmax: 2 h
human, oral, 1500 mg/day, t1/2, 1500 mg/day, Panel 1 (MT), Dose 4
  half-life: 11.4 ± 2 h
human, oral, 1800 mg/day, AUC0-12h, Panel 1 (MT), Dose 1
  AUC(0-t): 101 ± 39.3 µM·h
human, oral, 1800 mg/day, AUC0-12h, Panel 1 (MT), Dose 4
  AUC(0-t): 234 ± 62.7 µM·h
human, oral, 1800 mg/day, Panel 1 (MT), Dose 1
  concentration at 12 h: 4.78 ± 4.64 µM
human, oral, 1800 mg/day, Panel 1 (MT), Dose 4
  concentration at 12 h: 6.85 ± 3.96 µM
human, oral, 1800 mg/day, Cmax, Panel 1 (MT), Dose 1
  Cmax: 24.8 ± 9.6 µM
human, oral, 1800 mg/day, Cmax, Panel 1 (MT), Dose 4
  Cmax: 50.2 ± 11.4 µM
human, oral, 1800 mg/day, Tmax, Panel 1 (MT), Dose 1, median (range)
  Tmax: 2 h
human, oral, 1800 mg/day, Tmax, Panel 1 (MT), Dose 4, median (range)
  Tmax: 3 h
human, oral, 1800 mg/day, t1/2, 1800 mg/day, Panel 1 (MT), Dose 4
  half-life: 6.6 ± 0.6 h
human, oral, Median Tmax, following the first dose, across dose levels
  Tmax: 1 to 4 h
human, oral, Median Tmax, following the fourth dose, across dose levels
  Tmax: 1 to 6 h
human, oral, mean t1/2, range across dose levels, across both panels
  half-life: 6.6 to 13.5 h
human, oral, t1/2 range (variable), following Dose 4
  half-life: 5 to 29 h
